ChEMBL document CHEMBL1671677, “Role of AbeS, a novel efflux pump of the SMR family of transporters, in resistance to antimicrobial agents in Acinetobacter baumannii” (2009)
Converted amounts (≈) assume the structure as drawn. The source made the active and inactive calls.

How the values were obtained:
Acinetobacter baumannii [1] = test: Antibacterial activity against Acinetobacter baumannii AC0037 by CLSI broth microdilution method; assay type: functional
Acinetobacter baumannii [2] = test: Antibacterial activity against abeS sigma abeS-deficient Acinetobacter baumannii AC0037 by CLSI broth microdilution method; assay type: functional
Acinetobacter baumannii [3] = test: Antibacterial activity against abeS-deficient Acinetobacter baumannii AC0037 by CLSI broth microdilution method; assay type: functional
Escherichia coli [4] = test: Antibacterial activity against Escherichia coli KAM32 harboring plasmid pUC18 by CLSI broth microdilution method; assay type: functional
Escherichia coli [5] = test: Ratio of MIC for Escherichia coli KAM32 harboring recombinant plasmid pVBS1 encoding Acinetobacter baumannii abeS gene to MIC for Escherichia coli KAM32 harboring plasmid pUC18
Escherichia coli [6] = test: Antibacterial activity against Escherichia coli KAM32 harboring plasmid pUC18 by CLSI broth microdilution method in presence of 25 ug/ml efflux pump inhibitor CCCP; assay type: functional
Escherichia coli [7] = test: Antibacterial activity against Escherichia coli KAM32 harboring recombinant plasmid pVBS1 encoding Acinetobacter baumannii abeS gene by CLSI broth microdilution method; assay type: functional
Acinetobacter baumannii [8] = test: Ratio of MIC for Acinetobacter baumannii AC0037 to MIC for abeS-deficient Acinetobacter baumannii AC0037; assay type: functional
Procedure, shortened: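 MICs were determined by broth dilution and interpreted per CLSI criteria for the parental A. baumannii AC0037 and its abeS null mutant. The mutant was made by electroporating a plasmid carrying abeS disrupted by a kanamycin-resistance cassette, for double homologous recombination, and selected on 50 μg/ml kanamycin plus 80 μg/ml ticarcillin. The ratio is the parental MIC over the mutant MIC.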

Escherichia coli [9] = test: Antibacterial activity against Escherichia coli KAM32 harboring recombinant plasmid pVBS1 encoding Acinetobacter baumannii abeS gene by CLSI broth microdilution method in presence of 25 ug/ml efflux pump inhibitor CCCP; assay type: functional
[10] = target: T1, QacEdelta1 SMR family efflux pump (Acinetobacter baumannii) (UniProt Q2FD83); test: Inhibition of Acinetobacter baumannii abeS expressed in Escherichia coli KAM32 assessed as decrease in increase in bromide accumulation
T1 sequence (whole entry): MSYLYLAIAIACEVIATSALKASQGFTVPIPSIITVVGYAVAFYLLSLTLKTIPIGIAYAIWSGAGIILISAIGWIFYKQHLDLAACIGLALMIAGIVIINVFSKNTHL
Procedure, shortened: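 EtBr accumulation in E. coli KAM32 (lacks AcrAB, YdhE) carrying pUC18 or pVBS1 (abeS). CCCP, a proton motive force uncoupler, added to 25 μg/ml final after 20 min with substrate. Cells lysed; supernatant fluorescence read at excitation 530 nm, emission 600 nm. Relative fluorescence taken as accumulated EtBr. Mean plus SD of three independent experiments.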

SMILES | MIC (Acinetobacter baumannii [1]) [µg/mL] | MIC (Acinetobacter baumannii [2]) [µg/mL] | MIC (Acinetobacter baumannii [3]) [µg/mL] | MIC (Escherichia coli [4]) [µg/mL] | Ratio (Escherichia coli [5]) | MIC (Escherichia coli [6]) [µg/mL] | MIC (Escherichia coli [7]) [µg/mL] | Ratio (Acinetobacter baumannii [8]) | MIC (Escherichia coli [9]) [µg/mL] | Activity (Acinetobacter baumannii [3]) | inhibition [10]
CO[C@H]1/C=C/O[C@@]2(C)Oc3c(C)c(O)c4c(O)c(c(/C=N/N5CCN(C)CC5)c(O)c4c3C2=O)NC(=O)/C(C)=C\C=C\[C@H](C)[C@H](O)[C@@H](C)[C@@H](O)[C@@H](C)[C@H](OC(C)=O)[C@@H]1C [RIFAMPIN] | 2 (≈ 2.43 µM) | 2 (≈ 2.43 µM) | 2 (≈ 2.43 µM) | – | – | – | – | – | – | – | –
CC[C@H]1OC(=O)[C@H](C)[C@@H](O[C@H]2C[C@@](C)(OC)[C@@H](O)[C@H](C)O2)[C@H](C)[C@@H](O[C@@H]2O[C@H](C)C[C@H](N(C)C)[C@H]2O)[C@](C)(O)C[C@@H](C)C(=O)[C@H](C)[C@@H](O)[C@]1(C)O [ERYTHROMYCIN] | 64 (≈ 87.2 µM) | 32 (≈ 43.6 µM) | 8 (≈ 10.9 µM) | 4 (≈ 5.45 µM) | 6 | < 0.05 | 24 | 8 | 0.25 | – | –
C[n+]1ccc(-c2cc[n+](C)cc2)cc1.[Cl-].[Cl-] [PARAQUAT DICHLORIDE] | 800 | 800 | 400 | 64 | 2 | < 2.5 | 128 | 2 | < 2.5 | – | –
CN(C)[C@@H]1C(O)=C(C(N)=O)C(=O)[C@@]2(O)C(O)=C3C(=O)c4c(O)cccc4[C@@](C)(O)[C@H]3C[C@@H]12 [TETRACYCLINE] | 64 (≈ 144 µM) | 64 (≈ 144 µM) | 64 (≈ 144 µM) | 0.5 (≈ 1.13 µM) | 2 | – | 1 | 1 | – | – | –
CO[C@@H]1[C@@H](OC(N)=O)[C@@H](O)[C@H](Oc2ccc3c(O)c(NC(=O)c4ccc(O)c(CC=C(C)C)c4)c(=O)oc3c2C)OC1(C)C [NOVOBIOCIN] | 120 (≈ 196 µM) | 84 (≈ 137 µM) | 40 (≈ 65.3 µM) | 4 (≈ 6.53 µM) | 5 | < 0.5 | 20 | 3 | < 0.5 | – | –
C[C@@H](O)[C@H]1C(=O)N2C(C(=O)O)=C(SCCNC=N)C[C@H]12 | – | – | – | – | – | – | – | – | – | inactive | –
O=C(N[C@H](CO)[C@H](O)c1ccc([N+](=O)[O-])cc1)C(Cl)Cl [CHLORAMPHENICOL] | 256 (≈ 792 µM) | 128 (≈ 396 µM) | 64 (≈ 198 µM) | 0.2 (≈ 0.619 µM) | 1 | – | 0.2 | 4 | – | – | –
N#CC(C#N)=NNc1cccc(Cl)c1 | – | – | – | – | – | – | – | – | – | – | Active
COC(=O)c1ccccc1-c1c2ccc(=N)cc-2oc2cc(N)ccc12.Cl [RHODAMINE123] | 128 | 128 | 64 | 8 | 4 | – | 32 | 2 | – | – | –
NCC[C@H](O)C(=O)N[C@@H]1C[C@H](N)[C@@H](O[C@H]2O[C@H](CN)[C@@H](O)[C@H](O)[C@H]2O)[C@H](O)[C@H]1O[C@H]1O[C@H](CO)[C@@H](O)[C@H](N)[C@H]1O [AMIKACIN] | 256 (≈ 437 µM) | 256 (≈ 437 µM) | 256 (≈ 437 µM) | 1 (≈ 1.71 µM) | 2 | 0.15 | 2 | 1 | 0.15 | – | –
CN(C)c1ccc2cc3ccc(N(C)C)cc3nc2c1 [ACRIDINE ORANGE] | 200 (≈ 754 µM) | 125 (≈ 471 µM) | 50 (≈ 188 µM) | 16 (≈ 60.3 µM) | 5 | – | 80 | 4 | – | – | –
CCBr [BROMOETHANE] | 1020 (≈ 9400 µM) | > 512 | 128 (≈ 1170 µM) | 2 (≈ 18.4 µM) | 4 | – | 8 | 8 | – | – | –
CCn1cc(C(=O)O)c(=O)c2ccc(C)nc21 [NALIDIXIC ACID] | 256 (≈ 1100 µM) | 256 (≈ 1100 µM) | 128 (≈ 551 µM) | 1 (≈ 4.31 µM) | 1 | – | 1 | 2 | – | – | –
N=C(NCCCCCCNC(=N)NC(=N)Nc1ccc(Cl)cc1)NC(=N)Nc1ccc(Cl)cc1 [CHLORHEXIDINE] | 32 (≈ 63.3 µM) | 32 (≈ 63.3 µM) | 16 (≈ 31.7 µM) | 2 (≈ 3.96 µM) | 2 | – | 4 | 2 | – | – | –
CC(C)(O/N=C(\C(=O)N[C@@H]1C(=O)N2C(C(=O)[O-])=C(C[n+]3ccccc3)CS[C@H]12)c1csc(N)n1)C(=O)O | – | – | – | – | – | – | – | – | – | inactive | –
C[C@@H](O)[C@H]1C(=O)N2C(C(=O)O)=C(S[C@@H]3CN[C@H](C(=O)N(C)C)C3)[C@H](C)[C@H]12 | – | – | – | – | – | – | – | – | – | inactive | –
CCn1cc(C(=O)O)c(=O)c2cc(F)c(N3CCNCC3)cc21 [NORFLOXACIN] | 512 (≈ 1600 µM) | > 128 | 256 (≈ 802 µM) | 0.06 (≈ 0.188 µM) | 2 | 0.001 | 0.12 | 2 | 0.001 | – | –
COc1cc(Cc2cnc(N)nc2N)cc(OC)c1OC [TRIMETHOPRIM] | 64 (≈ 220 µM) | 64 (≈ 220 µM) | 64 (≈ 220 µM) | 0.125 (≈ 0.431 µM) | 2 | – | 0.2 | 1 | – | – | –
[Cl-].c1ccc([P+](c2ccccc2)(c2ccccc2)c2ccccc2)cc1 [TETRAPHENYLPHOSPHONIUM CHLORIDE] | 1500 | > 500 | 300 | 8 | 2 | 0.25 | 16 | 5 | 0.25 | – | –
N=C(N)c1ccc(-c2cc3ccc(C(=N)N)cc3[nH]2)cc1 [DAPI] | 2 (≈ 7.21 µM) | 2 (≈ 7.21 µM) | 0.5 (≈ 1.8 µM) | 0.5 (≈ 1.8 µM) | 4 | – | 2 | 4 | – | – | –
CCCCCCCCCCCCOS(=O)(=O)[O-].[Na+] [SODIUM LAURYL SULFATE] | > 256 | 128 | 16 | 50 | 16 | < 5 | 800 | >16 | < 5 | – | –
C[C@H](CCC(=O)O)[C@H]1CC[C@H]2[C@@H]3CC[C@@H]4C[C@H](O)CC[C@]4(C)[C@H]3C[C@H](O)[C@]12C [DEOXYCHOLIC ACID] | > 2050 | 512 (≈ 1300 µM) | 128 (≈ 326 µM) | 125 (≈ 318 µM) | 25 | < 0.25 | 3120 | >16 | 5 | – | –
